# Test results as given in ChEMBL document CHEMBL1144749, “Development of 2-t butyl-N-methyl pyrimidones as potent inhibitors of HIV integrase” (Bioorg Med Chem Lett, 2008).
# pIC50: −log10 of the molar value.
# Key:
# [1] = tested on: Human immunodeficiency virus 1; experiment: Antiviral activity against HIV1 3b in human MT4 cells assessed as inhibition of viral spread in presence of 10% heat-inactivated fetal bovine serum; type: functional; details: Human immunodeficiency virus 1, 3b, read-out: CIC95
# In short: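 Spread assay: HIV-1 IIIb infection of MT-4 T-lymphoid cells in medium with 10% heat-inactivated FBS. CIC95 is the concentration inhibiting 95% of viral spread. Mean of at least 3 independent experiments.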
# [2] = tested on: Human immunodeficiency virus 1; experiment: Antiviral activity against HIV1 3b in human MT4 cells assessed as inhibition of viral spread in presence of 50% normal human serum; type: functional; details: Human immunodeficiency virus 1, 3b, read-out: CIC95
# In short: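 Spread assay: HIV-1 IIIb infection of MT-4 T-lymphoid cells run with 50% normal human serum. CIC95 is the concentration inhibiting 95% of viral spread.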
# [3] = target: Human immunodeficiency virus type 1 integrase (Human immunodeficiency virus 1, UniProt Q7ZJM1); experiment: Inhibition of HIV1 recombinant integrase strand transfer activity
# Sequence of Human immunodeficiency virus type 1 integrase (Q7ZJM1 whole entry): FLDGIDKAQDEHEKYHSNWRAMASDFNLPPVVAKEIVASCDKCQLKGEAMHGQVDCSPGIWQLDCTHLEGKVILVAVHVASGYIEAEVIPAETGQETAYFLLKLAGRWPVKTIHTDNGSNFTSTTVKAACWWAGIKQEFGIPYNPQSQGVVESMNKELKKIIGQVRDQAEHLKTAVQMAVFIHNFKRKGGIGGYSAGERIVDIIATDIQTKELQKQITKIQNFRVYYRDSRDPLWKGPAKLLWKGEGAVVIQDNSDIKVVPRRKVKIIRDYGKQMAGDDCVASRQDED
# In short: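 Strand-transfer assay: inhibitors added after integrase assembly and washes. IC50 is the concentration reducing integrase activity by 50%. Mean of at least three independent experiments.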
# [4] = organism: Homo sapiens; experiment: Fraction unbound in human plasma proteins after 1 hr
# [5] = Metabolic stability assessed as intrinsic clearance in rat microsome at 1 uM after 90 mins; type: ADME; details: liver microsomes
# In short: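 Compound at 1 µM with microsomes at 1 mg/ml. Substrate degradation followed by LC/MS/MS over a 90 min incubation.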
# [6] = (§1) Oral bioavailability in Sprague-Dawley rat at 3 mg/kg; type: ADME, organism-based; details: Sprague-Dawley, in vivo
# In short: (§2)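 Sprague–Dawley rats dosed iv in 20% DMSO/60% PEG400/20% water, or orally as a 1% methylcellulose suspension. Outputs: AUC after po dosing, plasma clearance, terminal-phase plasma half life after iv dosing, oral bioavailability.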
# [7] = Terminal half life in Sprague-Dawley rat plasma at 3 mg/kg, iv; type: ADME, organism-based; set-up: dose 3 mg/kg, route intravenous; in short: as §2
# [8] = Clearance in Sprague-Dawley rat plasma at 3 mg/kg, iv and 3 mg/kg, po; type: ADME, organism-based; in short: as §2
# [9] = (§3) AUC in Sprague-Dawley rat at 3 mg/kg, po; type: ADME, organism-based, Plasma; set-up: dose 3 mg/kg, route oral; details: Sprague-Dawley, plasma; in short: as §2
# [10] = tested on: Rattus norvegicus; experiment: as §1; type: ADME, organism-based; details: in vivo; in short: as §2
# [11] = tested on: Rattus norvegicus; experiment: as §3; type: ADME, organism-based, Plasma; set-up: dose 3 mg/kg, route oral; details: in vivo; in short: as §2
Structure (SMILES),pIC50 [3],fraction unbound at 1 h [4],microsomal CLint at 1 µM [5],bioavailability [6],half-life [7],clearance [8],AUC [9],F [10],AUC [11],IC95 [1],IC95 [2]
O=C(NCc1ccc(F)cc1)c1nc(-c2cccs2)nc(O)c1O,,,,,,,,,,> 10000 nM,
CN1CCN(C(=O)c2cc(F)ccc2CNC(=O)c2nc(C(C)(C)C)n(C)c(=O)c2O)CC1,6.31,0.34,,,,,,,,120 nM,120 nM
CNC(=O)c1cc(F)ccc1CNC(=O)c1nc(C(C)(C)C)nc(O)c1O,7.70,,,,,,,,,,
Cn1c(C(C)(C)C)nc(C(=O)NCc2cccc3cc[nH]c23)c(O)c1=O,7.70,,,,,,,,,1000 nM,> 1000 nM
Cn1c(C(C)(C)C)nc(C(=O)NCc2ccc(F)cc2S(C)(=O)=O)c(O)c1=O,7.70,,63 µL/min/mg,17%,1.8 h,37 mL/min/kg,0.6 µM·h,,,10 nM,20 nM
Cn1c(C(C)(C)C)nc(C(=O)NCc2ccc(F)cc2C(=O)N2CCCC2)c(O)c1=O,6.64,,,,,,,,,120 nM,120 nM
Cc1noc(-c2cc(F)ccc2CNC(=O)c2nc(C(C)(C)C)nc(O)c2O)n1,7.70,,,,,,,,,120 nM,> 1000 nM
CCCNC(=O)c1cc(F)ccc1CNC(=O)c1nc(C(C)(C)C)n(C)c(=O)c1O,7.15,0.02,,,,,,,,30 nM,60 nM
CCNC(=O)c1cc(F)ccc1CNC(=O)c1nc(C(C)(C)C)n(C)c(=O)c1O,7.15,0.03,,30%,2.6 h,21 mL/min/kg,1.8 µM·h,,,20 nM,20 nM
CC(C)(C)c1nc(O)c(O)c(C(=O)NCc2ccc(F)cc2S(C)(=O)=O)n1,7.22,,,,,,,,,,
CC(C)NC(=O)c1cc(F)ccc1CNC(=O)c1nc(C(C)(C)C)n(C)c(=O)c1O,7.05,0.01,,,1.6 h,,,44%,3.5 µM·h,60 nM,60 nM
Cn1c(C(C)(C)C)nc(C(=O)NCc2ccc(F)cc2C(N)=O)c(O)c1=O,7.70,0.06,,23%,3.6 h,55 mL/min/kg,0.6 µM·h,,,10 nM,10 nM
CC(C)(C)c1nc(O)c(O)c(C(=O)NCc2cccc3cc[nH]c23)n1,8.00,,,,,,,,,> 1000 nM,> 1000 nM
CCOc1ccccc1CNC(=O)c1nc(C(C)(C)C)nc(O)c1O,8.00,,,,,,,,,1000 nM,> 1000 nM
CC(C)(C)c1nc(O)c(O)c(C(=O)NCc2ccc(F)cc2)n1,8.00,,,,,,,,,250 nM,2500 nM

# More lines, main results first:
pIC50 [3],fraction unbound at 1 h [4],microsomal CLint at 1 µM [5],bioavailability [6],half-life [7],clearance [8],AUC [9],F [10],AUC [11],Structure (SMILES),IC95 [1],IC95 [2]
8.00,,,,,,,,,Cn1c(C(C)(C)C)nc(C(=O)NCc2ccc(F)cc2)c(O)c1=O,120 nM,370 nM
6.74,0.18,,,,,,,,CN(C)C(=O)c1cc(F)ccc1CNC(=O)c1nc(C(C)(C)C)n(C)c(=O)c1O,30 nM,30 nM
7.05,0.01,,,,,,,,Cn1c(C(C)(C)C)nc(C(=O)NCc2ccc(F)cc2C(=O)NCC(F)(F)F)c(O)c1=O,30 nM,120 nM
7.70,,,,,,,,,Cc1noc(-c2cc(F)ccc2CNC(=O)c2nc(C(C)(C)C)n(C)c(=O)c2O)n1,20 nM,120 nM
7.70,0.07,16 µL/min/mg,18%,1.6 h,24 mL/min/kg,1.4 µM·h,,,CNC(=O)c1cc(F)ccc1CNC(=O)c1nc(C(C)(C)C)n(C)c(=O)c1O,10 nM,10 nM
7.70,,,,,,,,,CCOc1ccccc1CNC(=O)c1nc(C(C)(C)C)n(C)c(=O)c1O,120 nM,500 nM
